What was measured:
[1] = Oral bioavailability in rat; type: ADME, organism-based; conditions: in vivo
Summary of the method: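 Oral bioavailability (%F) was measured in rats, generally dosing the hydrochloride salt; some compounds were given as free base.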

[2] = target: T1, Serine/threonine-protein kinase B-raf (Homo sapiens, UniProt P15056, V600E); assay: Binding affinity to BRAF V600E mutant
[3] = target: T1, Serine/threonine-protein kinase B-raf; assay: Inhibition of BRAF V600E mutant-dependent MEK phosphorylation in A375 cells; type: cell-based, A-375
Mus musculus [4] = assay: Inhibition of BRAF V600E mutant-dependent MEK phosphorylation in Colo205 cells xenografted in nude mouse at 100 mg/kg, po bid for 5 days measured at 24 hrs post-dose; type: functional; conditions: COLO 205
[5] = AUC in mouse plasma at 30 mg/kg, po; type: ADME, organism-based; parameters: dose 30 mg/kg, route oral
Summary of the method: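 Compound given orally to mice at the stated dose. Plasma exposure reported as AUC in μM × h.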

Mus musculus [6] = assay: Inhibition of BRAF V600E mutant-dependent MEK phosphorylation in Colo205 cells xenografted in nude mouse at 100 mg/kg, po bid for 5 days measured at 10 hrs post-dose; type: functional; conditions: COLO 205
Summary of the method: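 Colo-205 xenograft mice were dosed orally at 100 mg/kg bid. On day 5 of dosing, tumor tissue was collected 10 h post-dose and phosphorylated MEK levels were measured against vehicle.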

COLO 205 [7] = assay: Antitumor activity against human COLO205 cells xenografted in nude mouse assessed as tumor growth inhibition at 55 mg/kg, po bid upto 8 days; type: functional; conditions: COLO 205, 192 h, read-out: TGI
Summary of the method: (§1)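 Mice bearing Colo-205 tumors were dosed orally bid at 30, 55 or 100 mg/kg and compared with a vehicle control group. Tumor growth was followed over the dosing period, […]. Outcomes recorded were stasis, regrowth, incidence of regressions and % growth inhibition. Significance was tested against vehicle.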

Mus musculus [8] = assay: Inhibition of BRAF V600E mutant-dependent MEK phosphorylation in Colo205 cells xenografted in nude mouse assessed as compound concentration in tumor required for maximum % inhibition; type: functional
COLO 205 [9] = assay: Antitumor activity against human COLO205 cells xenografted in nude mouse assessed as tumor growth inhibition at 100 mg/kg, po bid upto 8 days; type: functional; conditions: COLO 205, 192 h, read-out: TGI; summary of the method: as §1
Mus musculus [10] = assay: Inhibition of BRAF V600E mutant-dependent MEK phosphorylation in Colo205 cells xenografted in nude mouse assessed as compound concentration in plasma required for maximum % inhibition; type: functional
Mus musculus [11] = assay: Toxicity in nude mouse xenografted with human COLO205 cells assessed as body weight loss at 30 to 100 mg/kg, po bid upto 15 days; type: organism-based, COLO 205; parameters: dose 30-100 mg/kg, route oral; conditions: in vivo, 360 h
Summary of the method: (§2)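 Body weight was monitored in Colo-205 xenograft-bearing mice during oral bid dosing, with maximum % loss recorded. Monitoring continued after dosing stopped to assess reversibility.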

Mus musculus [12] = assay: Toxicity in nude mouse xenografted with human COLO205 cells assessed as body weight loss at 10 to 100 mg/kg, po bid upto 15 days; type: organism-based, COLO 205; parameters: dose 10-100 mg/kg, route oral; conditions: in vivo, 360 h; summary of the method: as §2

T1 sequence (P15056 2-766 V600E limits assumed): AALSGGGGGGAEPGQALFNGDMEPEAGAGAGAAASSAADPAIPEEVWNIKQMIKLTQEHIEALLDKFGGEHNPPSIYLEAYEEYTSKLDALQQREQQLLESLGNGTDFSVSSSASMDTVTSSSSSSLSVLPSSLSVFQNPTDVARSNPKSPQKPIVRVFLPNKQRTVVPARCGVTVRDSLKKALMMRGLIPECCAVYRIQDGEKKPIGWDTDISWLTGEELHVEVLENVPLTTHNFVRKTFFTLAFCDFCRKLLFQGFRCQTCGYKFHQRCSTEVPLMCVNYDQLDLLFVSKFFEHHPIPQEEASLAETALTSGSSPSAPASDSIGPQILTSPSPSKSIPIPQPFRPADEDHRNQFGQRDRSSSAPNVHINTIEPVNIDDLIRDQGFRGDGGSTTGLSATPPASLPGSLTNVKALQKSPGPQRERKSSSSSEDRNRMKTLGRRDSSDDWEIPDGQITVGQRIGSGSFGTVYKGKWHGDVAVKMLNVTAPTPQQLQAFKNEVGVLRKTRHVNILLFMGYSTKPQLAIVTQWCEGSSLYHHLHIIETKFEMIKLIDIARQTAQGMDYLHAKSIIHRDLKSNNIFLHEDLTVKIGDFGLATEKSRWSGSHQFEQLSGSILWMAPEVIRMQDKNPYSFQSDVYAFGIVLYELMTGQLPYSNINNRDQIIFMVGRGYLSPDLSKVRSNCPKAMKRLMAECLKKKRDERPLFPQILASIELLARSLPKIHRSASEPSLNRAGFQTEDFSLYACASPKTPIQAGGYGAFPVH

| SMILES | bioavailability [1] [%] | Kd [2] [nM] | IC50 [3] [nM] | further results |
| --- | --- | --- | --- | --- |
| COc1cc2ncnc(Sc3cccc(NC(=O)Nc4cc(C(C)(C)C)on4)c3)c2cc1OC.Cl | 24 | – | – | – |
| COc1cc2ncnc(Oc3cccc(NC(=O)Nc4ccccc4)c3)c2cc1OC | – | 370 | – | – |
| COc1cc2ncnc(Nc3ccc(NC(=O)Nc4cc(C(C)(C)C)on4)cc3)c2cc1OC | – | 478 | – | – |
| COc1cc2ncnc(Oc3cccc(NC(=O)Nc4cc(C(C)(C)C)on4)c3)c2cc1O | – | 46 | 86 | – |
| COc1cc2ncnc(Oc3cccc(NC(=O)Nc4cc(C(C)(C)C)on4)c3)c2cc1OC | – | 73 | 121 | – |
| COc1cc2ncnc(Oc3cccc(NC(=O)Nc4ccc(Cl)cc4)c3)c2cc1OC | – | 30 | 1850 | – |
| COc1cc2ncnc(Nc3ccc(NC(=O)Nc4cc(C(C)(C)C)on4)cc3)c2cc1OC.Cl | < 1 | – | – | – |
| COCCOc1cc2c(Oc3cccc(NC(=O)Nc4cc(C(C)(C)C)on4)c3)ncnc2cc1OC | – | 48 | 59 | – |
| COc1cc2ncnc(Oc3cccc(NC(=O)Nc4cc(C(C)(C)C)on4)c3)c2cc1OCCN1CCOCC1 | 11 | 38 | 52 | – |
| COc1cc2ncnc(Oc3cccc(NC(=O)Nc4cccc(C(C)(C)C)c4)c3)c2cc1OC | – | 36 | 333 | – |
| COc1cc2ncnc(Oc3cc(NC(=O)Nc4cc(C(C)(C)C)on4)ccc3F)c2cc1OC.Cl | 22 | – | – | – |
| COc1cc2ncnc(Oc3cccc(NC(=O)Nc4ccc(Cl)c(C(F)(F)F)c4)c3)c2cc1OC | – | 98 | 696 | – |
| COc1cc2ncnc(Oc3cccc(NC(=O)Nc4cc(C(C)(C)C)on4)c3)c2cc1OCCCN1CCOCC1 | – | 29 | 36 | – |
| COc1cc2ncnc(Oc3cccc(NC(=O)Nc4cccc(C(F)(F)F)c4)c3)c2cc1OC | – | 46 | 1660 | – |
| COc1cc2c(Oc3cccc(NC(=O)Nc4cc(C(C)(C)C)on4)c3)ncnc2cc1O | < 1 | 57 | 110 | – |
| COCCOc1cc2c(Oc3cccc(NC(=O)Nc4cc(C(C)(C)C)on4)c3)ncnc2cc1OC.Cl | 13 | – | – | – |
| COc1cc2ncnc(Oc3ccc(F)c(NC(=O)Nc4cc(C(C)(C)C)on4)c3)c2cc1OC | – | 56 | 113 | – |
| COc1cccc(NC(=O)Nc2cccc(Oc3ncnc4cc(OC)c(OC)cc34)c2)c1 | – | 90 | 10000 | – |
| COc1cc2ncnc(Oc3cccc(NC(=O)Nc4cc(C(C)(C)C)on4)c3C)c2cc1OC | – | 38 | 179 | – |
| COc1cc2ncnc(Sc3cccc(NC(=O)Nc4cc(C(C)(C)C)on4)c3)c2cc1OC | – | 61 | 118 | inhibition in vivo at 100 mg/kg (Mus musculus [4]): 55%; AUC [5]: 22 µM·h; inhibition in vivo at 100 mg/kg (Mus musculus [6]): 75%; inhibition in vivo at 55 mg/kg (COLO 205 [7]): 45%; Activity (Mus musculus [8]): 0.2 µM; inhibition in vivo at 100 mg/kg (COLO 205 [9]): 45%; Activity (Mus musculus [10]): 0.2 µM; Activity (Mus musculus [11]): Non-toxic; Activity (Mus musculus [12]): Non-toxic |
